Source: PubChem BioAssay (several laboratories)
Cl transport mod: KCC2 (human) Cl- transport modulation. KCC2 cells, thallium flux FluoZin-2 fluorescence. B-score of Tl+ flux slope (higher = more flux/activation; lower = inhibition) at 10 µM. hit rate 2.2% among 190,000;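 active = thallium flux slope and its plate-corrected score both differing from the plate sample mean at a set confidence after two filtering rounds, in either direction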;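 also: slope of fluorescence scaled to starting intensity during 10 to 20 s after thallium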
DTT redox prof: compounds producing H2O2 with reducing agent – biochemical, NIH compound library profiling, artefact control for MLSCN library redox annotation, primary screen; DTT-dependent redox cycling H2O2, phenol red/HRP absorbance; 100% = 100 µM peroxide control, 0% = buffer; activation, % at 10 µM; hit rate 0.03% among 200,000;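 active = activation of at least 50% relative to the plate's high and low controls in the primary single-dose screen; inactive = activation below 50%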;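 also: compound incubated with DTT at 0.8 mM final as the reducing agent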
PKD1 inh: inhibitors of human PKD1 kinase; hit rate 0.056% among 200,000; Q15139; AID 797; inhibition, % (no concentration beside the values); PKD1 kinase fluorescence polarization assay; in the data active = inhibition above about 50%
p97 ATPase inh: blocks human p97 ATPase activity. P55072. recombinant p97 ATPase, Kinase-Glo ATP luminescence, 3 h. inhibition, % at 8 µM. hit rate 0.42% among 220,000. AID 1481; in the data active = inhibition above about 15%
Mdm2 ligase inh: inhibitors of human Mdm2 E3 ubiquitin ligase. Q00987. cell-based MDM2 ubiquitination luciferase reporter, 2 h; 0 = plate control, 100 = twice control, blank-subtracted. signal enhancement, % at 5 µM. hit rate 0.11% among 210,000. AID 1230;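 active = signal enhancement of 30% or more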;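 also: luminescence tracks abundance of the self-degrading MDM2-luciferase fusion protein; higher signal means inhibition of MDM2 E3 ligase activity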
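System: stable MDM2–luciferase fusion reporter cells / Input: 2000 cells seeded into each well / Schedule: 4 h settle plus 2 h compound, 37 °C / Compound: single-point 5 µM / Buffer or medium: cells held in DMEM / Benchmarks: control and blank well means / Evaluation: percent signal gain over controls, blank-subtracted / Measured by: luciferase luminescence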
ROMK mod: human ROMK K+ channel modulation, primary screen. P48048. Tet-inducible ROMK, thallium flux fluorescence; actives lie on both sides. B-score at 10 µM. hit rate 2% among 130,000;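 active = signal ratio slope over the read window, or its plate-corrected B-score, at least 3 SD from the plate mean, either direction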;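 also: B-score of the F/F0 ratio slope over 7 to 12 s after thallium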
KCC2 sec1: KCC2 (human) modulation, secondary assay; shares compounds with Cl transport mod; HEK293-KCC2, thallium flux, FluoZin2 fluorescence; stronger effect = higher value; normalised thallium flux (F/F0 slope) at 10 µM; hit rate 15% among 3,700; AID 1713;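 active = thallium flux slope above the same plate's solvent-only control mean plus 3 SD; inconclusive = the two replicate wells disagree; inactive = no significant difference from solvent-only control wells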
KCC2 bumet counter: bumetanide-insensitive thallium flux in KCC2 cells with ouabain, counter-screen; hit rate 49% among 3,700; AID 1714; shares compounds with Cl transport mod; normalized thallium flux at 10 µM; HEK293-KCC2 + bumetanide/ouabain, thallium flux FluoZin2; stronger effect = higher value;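 active = thallium entry rate above the same plate's blocked-transporter control wells by more than 3 SD; inconclusive = the two repeat wells disagree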;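 also: raw slope of fluorescence over initial fluorescence between 10 and 20 s after thallium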
KCC2 sec2: confirmation of human KCC2 transport modulators; shares compounds with Cl transport mod; AID 1715; hit rate 23% among 3,700; HEK293-KCC2, thallium flux FluoZin2 fluorescence; actives lie on both sides; F/F0 rise rate, 10–20 s post-thallium; normalized thallium flux at 10 µM;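 active = thallium flux slope more than 3 SD above or below the plate's solvent-only control mean, mostly below; inconclusive = the two repeat wells disagreed; inactive = no significant shift from solvent-only controls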
HEK293 Tl flux: acts in parental HEK cells, KCC2 counter-screen; shares compounds with Cl transport mod; HEK293 parental cells, thallium flux FluoZin2, ouabain; baseline-ratio fluorescence slope, 10–20 s after thallium; thallium flux rate (normalised fluorescence) at 10 µM; hit rate 46% among 3,700;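 active = thallium flux rate significantly above the same plate's solvent-only control wells, beyond their mean plus 3 SD; inconclusive = the two replicate wells gave conflicting results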
KCC2 ouabain: confirmation of human KCC2 modulators with ouabain. shares compounds with Cl transport mod. HEK293-KCC2, thallium flux FluoZin2 fluorescence; bidirectional: low = inhibitor, high = activator. raw Tl+ flux slope (below DMSO = inhibition, above = activation) at 10 µM. hit rate 48% among 3,700. AID 1717;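 active = thallium flux slope beyond 3 SD from same-plate DMSO control mean in most replicates, usually higher, sometimes lower; inconclusive = repeat tests gave conflicting results; inactive = no significant difference from controls in most replicates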;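 also: slope of initial-normalized fluorescence between seconds 10 and 20 after thallium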
HEK293 Tl flux2: acts in parental HEK cells, second KCC2 counter-screen. shares compounds with Cl transport mod. HEK293 parental, thallium flux FluoZin-2 fluorescence slope. AID 1718. hit rate 33% among 3,700. thallium flux slope at 10 µM;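 active = thallium flux slope above the same plate's solvent-control mean plus 3 SD in both duplicate wells; inconclusive = duplicate wells that disagreed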;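 also: run without ouabain in cells lacking the KCC2 cotransporter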
A number is an active result; – = inactive; ? = inconclusive; · = no result given. Shown are actives, neighbours in structure and some others; about 3.4% of the full set was active somewhere.

SMILES	Cl transport mod	DTT redox prof	PKD1 inh	p97 ATPase inh	Mdm2 ligase inh	ROMK mod	KCC2 sec1	KCC2 bumet counter	KCC2 sec2	HEK293 Tl flux	KCC2 ouabain	HEK293 Tl flux2
Cc1c(O)ccc2c(CN(C)Cc3ccccc3)cc(=O)oc12	-6.62	·	·	–	–	·	–	–	–	?	0.0153	–
O=C(Nc1nc(-c2ccccn2)cs1)c1ccc(Cl)s1	37	–	–	–	–	·	–	0.06	0.06	0.06	0.054	0.063
Cc1[nH]c2ccccc2c1SCC(=O)N1CCCCC1	–	–	–	–	–	–	·	·	·	·	·	·
Cc1cc(C(=O)NC(=S)Nc2ccccc2N2CCOCC2)ccc1[N+](=O)[O-]	5.4	–	–	–	–	–	–	0.01	–	?	?	?
O=C(NCc1ccccn1)C(=O)Nc1nc(-c2ccccc2)cs1	–	·	·	–	–	·	·	·	·	·	·	·
O=C(Nc1nc2ccccc2n1CCOc1ccc(Cl)cc1)c1ccco1	·	–	–	–	–	·	·	·	·	·	·	·
CC(C)c1nc2sc3c(=O)[nH]c(=S)[nH]c3c2c2c1CCC2	-7.9	–	–	–	–	·	–	0.0063	?	0.0051	0.0094	?
S=c1[nH]c2ccccc2n2cccc12	21.8	·	·	–	–	·	0.017	0.0867	?	0.0281	0.0477	0.0175
CC(=O)NCC(=O)OCC(=O)Nc1ccc(C(C)=O)cc1	–	–	–	–	–	–	·	·	·	·	·	·
COc1ccc(-n2c(=S)[nH]c3sc(-c4ccccc4)cc3c2=O)c(OC)c1	9.49	·	·	–	–	–	0.0141	0.0268	0.0246	0.02	?	–
COc1ccc2nc(NC(=O)CNS(=O)(=O)c3cccs3)sc2c1	·	–	–	–	–	–	–	–	–	–	?	?
Cc1nn(CCC#N)c(NC(=O)c2ccccc2)c1P(=O)(Nc1ccc(Br)cc1)N1CCOCC1 (stereo not given)	–	–	–	–	–	–	·	·	·	·	·	·
CCc1nnc(NC(=O)C2CCCN(S(=O)(=O)c3ccccc3)C2)s1 (stereo not given)	·	–	–	–	–	–	?	–	–	–	–	–
Cc1c(-c2n[nH]c(=S)n2-c2ccc(Br)cc2)nnn1-c1ccc(Cl)cc1	5.4	–	–	–	–	–	–	0.024	–	0.01	–	?
Cc1cc(C(=O)N/N=C/c2ccc(O)c(O)c2O)c(C)n1-c1ccccc1	–	–	–	–	–	–	·	·	·	·	·	·
Cc1cc(C(=O)Nc2ccc3c(c2)OCCO3)c(C)o1	·	–	–	–	–	·	·	·	·	·	·	·
CCOc1ccccc1N1CCN(CC(O)COc2ccc3c(C)cc(=O)oc3c2)CC1 (stereo not given)	6.3	–	–	–	–	–	–	–	–	–	–	–
CC(=O)SCC(=O)N=c1sc2cc(F)ccc2n1C	·	–	–	–	–	–	–	0.0059	–	?	–	–
COc1ccc([N+](=O)[O-])cc1NCc1ccccc1	-3.8	–	–	–	–	·	–	–	–	0.0053	0.014	–
CCCCn1c(-c2csc3ccccc23)n[nH]c1=S	4.8	–	–	–	–	–	–	0.023	?	0.02	0.028	0.023
Oc1ccc(-c2nc(-c3ccc(O)c(O)c3)cs2)cc1	-3.5	–	–	–	–	·	–	–	?	–	0.014	–
CC(=O)Nc1ccccc1NC(=O)C/C(C)=N/NC(=O)c1ccc([N+](=O)[O-])c(Cl)c1	–	–	–	–	–	–	·	·	·	·	·	·
Cc1ccc(S(=O)(=O)c2c(N)n(-c3ccccc3)c3nc4ccccc4nc23)cc1	–	–	–	–	–	·	·	·	·	·	·	·
Cc1ccc(S(=O)(=O)N(CC(=O)O)Cc2ccccc2)cc1	–	–	–	–	–	–	·	·	·	·	·	·
C=CCNC(=O)/C(C#N)=C/c1cc(Br)ccc1OC	–	–	–	–	–	–	·	·	·	·	·	·
SMILES	Cl transport mod	DTT redox prof	PKD1 inh	p97 ATPase inh	Mdm2 ligase inh	ROMK mod	KCC2 sec1	KCC2 bumet counter	KCC2 sec2	HEK293 Tl flux	KCC2 ouabain	HEK293 Tl flux2
O=C1NC(=S)SC1=C1CCCC1	18	–	–	–	–	·	–	0.028	0.042	0.029	0.037	0.032
C/C(=N\NC(=O)c1ccc([N+](=O)[O-])c(C)c1)c1ccccc1Cl	12	–	–	–	–	–	?	0.046	–	?	0.041	?
Clc1cccc(OCCn2cncn2)c1Cl	–	–	–	–	–	–	·	·	·	·	·	·
NC(=S)N=Nc1c(O)n(CCCl)c2ccc(Br)cc12	29	·	·	–	–	–	0.017	0.069	–	0.03	0.042	0.015
CCOc1ccc(NC(=O)CSc2nnc(CCNC(=O)c3ccc(OC)cc3)n2CC)cc1	·	–	–	–	–	–	–	?	–	–	–	?
CC(=O)Nc1ccc(OC(=O)C(CCS(C)(=O)=O)N2C(=O)c3ccccc3C2=O)cc1 (stereo not given)	–	–	–	–	–	–	·	·	·	·	·	·
CC(C)C(=O)N1CCN(c2ccccc2NC(=S)NC(=O)c2cccs2)CC1	–	–	–	–	–	–	–	0.0086	–	0.0091	–	?
CCOc1ccc(Nc2nc(Cc3nnc(SCC(=O)O)o3)cs2)cc1	·	–	–	–	–	·	–	–	–	–	0.015	–
COc1cccc(C(=O)Nc2nnc(-c3ccc(F)cc3)o2)c1	15	·	·	·	–	·	0.0096	0.05	0.047	0.035	0.047	0.023
O=C(NCCCn1ccnc1)C(=O)NCC1OCCN1S(=O)(=O)c1ccc(Br)cc1 (stereo not given)	–	–	–	–	–	·	·	·	·	·	·	·
CCc1c(O)nc(SCC(=O)Nc2ccc(C)cc2)n(C2CCCCC2)c1=O	·	–	–	–	–	–	–	–	–	–	0.016	–
Cc1ccc(/C=N/n2c(-c3ccco3)n[nH]c2=S)cc1	15	·	·	–	–	·	–	0.028	–	0.019	0.031	0.017
O=C(COC(=O)CNC(=O)c1ccccc1Cl)Nc1ncc(C(F)(F)F)cc1Cl	–	–	–	–	–	–	·	·	·	·	·	·
Cc1ccc2nc(NC(=O)c3ccccn3)sc2c1	7.9	–	–	–	–	–	?	0.041	–	0.018	0.036	0.011
